From ChEMBL document CHEMBL1125840, “Antimalarial polyamine analogues” (J Med Chem, 1991)

Key:
[1] = system: Plasmodium falciparum; assay: In vitro antimalarial activity against Plasmodium falciparum; type: functional, organism-based
Summary of the method: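 P. falciparum clone D6 (Sierra Leone strain) grown in human O+ erythrocytes, 1% erythrocyte suspension, starting parasitemia about 0.5%. Analogues dissolved in culture medium and filter-sterilized. After 24 h of exposure, [3H]hypoxanthine (1 µCi) was added and its incorporation measured after a further 18-24 h. IC50 is the concentration (µM) inhibiting incorporation by 50%.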

[2] = system: Plasmodium berghei; assay: In vivo antimalarial activity against Plasmodium berghei in mice (Mus musculus) as maximum dose tolerated; type: functional
Summary of the method: (§1)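 Peters 4-day suppression test, mice in groups of five, P. berghei given intravenously. DFMO 2% in drinking water for four nights (Mon-Thu), starting about 4-6 h after infection. Analogues given intraperitoneally at 8:30, 12:30 and 16:30 on three consecutive days (Tue-Thu). Dose reported as highest tolerated, highest tested, or giving maximum response. Cures judged as survival beyond 4 months with parasite-free Giemsa blood smears.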

[3] = system: Plasmodium berghei; assay: In vivo antimalarial activity against Plasmodium berghei infected mice (Mus musculus) as cures surviving after 4 months; type: functional
Summary of the method: (§2)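 Standard 4-day suppression test: mice in groups of five infected intravenously with P. berghei; treatment began about 4-6 h after infection. Co-treatment with DFMO as 2% solution in drinking water for four nights, plus analogue given intraperitoneally three times daily (8:30, 12:30, 16:30) on three consecutive days. Cure means survival beyond 4 months with parasite-free Giemsa-stained blood smears on periodic examination.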

[4] = system: Plasmodium berghei; assay: In vivo antimalarial activity against Plasmodium berghei in mice (Mus musculus) as dose required for Emax; type: functional; summary of the method: as §1
[5] = system: Plasmodium berghei; assay: In vivo antimalarial activity against Plasmodium berghei in mice (Mus musculus) as maximum dose tested; type: functional; summary of the method: as §1
[6] = system: Plasmodium berghei; assay: In vivo antimalarial activity as increased survival (%max) against Plasmodium berghei in mice (Mus musculus); type: functional; summary of the method: as §2

| IC50 [1] [µM] | SMILES | other results |
| --- | --- | --- |
| 2.5 | COc1ccc(CNCCCNCCCCCCCNCCCNCc2ccc(OC)cc2)cc1 |  |
| 1.4 | Clc1ccc(CNCCCNCCCCCCCNCCCNCc2ccc(Cl)cc2)cc1 |  |
| 1.4 | CCc1ccc(CNCCCNCCCCCCCCNCCCNCc2ccc(CC)cc2)cc1 |  |
| 0.34 | c1ccc2c(CNCCCNCCCCCCCCNCCCNCc3cccc4ccccc34)cccc2c1 |  |
| 5.3 | c1ccc(CNCCCCNCCCCCCCCNCCCCNCc2ccccc2)cc1 |  |
| 27 | Oc1ccc(CNCCCNCCCCCCCNCCCNCc2ccc(O)cc2)cc1 |  |
| 1.8 | CCc1ccc(CNCCCNCCCCCCCNCCCNCc2ccc(CC)cc2)cc1.Cl.Cl.Cl.Cl | Dose [5]: 30 mg/kg |
| 0.6 | CSc1ccc(CNCCCNCCCCCCCCNCCCNCc2ccc(SC)cc2)cc1 |  |
| 3.9 | c1cc(CNCCCNCCCCCCCNCCCNCc2ccsc2)cs1 |  |
| 5.7 | Oc1ccc(CNCCCNCCCCCCCCNCCCNCc2ccc(O)cc2)cc1 |  |
| 0.2 | Cl.Cl.Cl.Cl.c1ccc(CNCCCNCCCCCCCCCCCCNCCCNCc2ccccc2)cc1 | Dose [2]: 10 mg/kg |
| 5.3 | Cl.Cl.Cl.Cl.c1ccc(CNCCCNCCCCCCNCCCNCc2ccccc2)cc1 | Dose [5]: 30 mg/kg |
| 4.5 | c1csc(CNCCCNCCCCCCCNCCCNCc2cccs2)c1 |  |
| 1.4 | c1ccc(CNCCNCCCCCCCNCCNCc2ccccc2)cc1 |  |
| 3.2 | c1ccc(CNCCCCNCCCCCCCNCCCCNCc2ccccc2)cc1 |  |
| 86 | CS(=O)(=O)c1ccc(CNCCCNCCCCCCCNCCCNCc2ccc(S(C)(=O)=O)cc2)cc1 |  |
| 20 | CS(=O)(=O)c1ccc(CNCCCNCCCCCCCCNCCCNCc2ccc(S(C)(=O)=O)cc2)cc1 |  |
| 0.3 | c1ccc(CNCCNCCCCCCCCCCNCCNCc2ccccc2)cc1 |  |
| 3 | CSc1ccc(CNCCCNCCCCCCCNCCCNCc2ccc(SC)cc2)cc1 |  |
| 1.3 | COc1ccc(CNCCCNCCCCCCCCNCCCNCc2ccc(OC)cc2)cc1 |  |

More lines, now with the values behind:

| SMILES | IC50 [1] [µM] | other results |
| --- | --- | --- |
| Cl.Cl.Cl.Cl.c1ccc(CNCCCNCCCCCCCCCCNCCCNCc2ccccc2)cc1 | 0.5 | Dose [2]: 3 mg/kg; Cured [3]: 40% |
| c1ccc(CNCCNCCCCCCNCCNCc2ccccc2)cc1 | 4.5 |  |
| c1ccc(CCCNCCCNCCCCCCCNCCCNCCCc2ccccc2)cc1 | 0.3 |  |
| c1ccc(NCCCNCCCCCCCNCCCNc2ccccc2)cc1 | 0.5 |  |
| Cl.Cl.Cl.Cl.c1ccc(CNCCCNCCCCCCCNCCCNCc2ccccc2)cc1 | 3 | Dose [4]: 15 mg/kg; Cured [3]: 100% |
| C(CCCNCCCNCC1CCCCC1)CCCNCCCNCC1CCCCC1 | 1.8 |  |
| CC(N)CCNCCCCCCCNCCC(C)N (stereo unspecified) | > 20 |  |
| CCCCNCCCNCCCCCCCCNCCCNCCCC | 30 |  |
| Cl.Cl.Cl.Cl.c1ccc(CNCCCNCCCCCCCCCNCCCNCc2ccccc2)cc1 | 0.7 | Dose [4]: 10 mg/kg; Cured [3]: 60% |
| NCCCNCCCCCCCNCCCN | 4300 |  |
| CC(CCNCCCCCCCNCCC(C)NCc1ccccc1)NCc1ccccc1.Cl.Cl.Cl.Cl (stereo unspecified) | 2.6 | Dose [5]: 100 mg/kg |
| Cl.Cl.Cl.Cl.c1ccc(CNCCCNCCCCCNCCCNCc2ccccc2)cc1 | 6.7 | Max increase [6]: 30%; Dose [5]: 30 mg/kg |
| NCCCNCCCCCCCCNCCCN | 1800 |  |
| Cl.Cl.Cl.Cl.c1ccc(CNCCNCCCCCCCCNCCNCc2ccccc2)cc1 | 0.3 | Max increase [6]: 45%; Dose [5]: 30 mg/kg |
| c1ccc(CCNCCCNCCCCCCCNCCCNCCc2ccccc2)cc1 | 1.9 |  |
| CC(NCCCNCCCCCCCNCCCNC(C)c1ccccc1)c1ccccc1 (stereo unspecified) | 4.8 |  |
| Cl.Cl.Cl.Cl.c1ccc(CNCCCNCCCCCCCCNCCCNCc2ccccc2)cc1 | 0.8 | Dose [4]: 10 mg/kg; Cured [3]: 80% |
| Cl.Cl.Cl.Cl.c1ccc(CNCCCNCCCCNCCCNCc2ccccc2)cc1 | 14 | Max increase [6]: 30%; Dose [5]: 30 mg/kg |
| NCCCNCCCCCCCCNCCCNCc1ccccc1 | 64 |  |
| Cl.Cl.Cl.Cl.Clc1ccc(CNCCCNCCCCCCCCNCCCNCc2ccc(Cl)cc2)cc1 | 0.5 | Dose [2]: 3 mg/kg; Cured [3]: 60% |
| NCCCNCCCCCCCNCCCNCc1ccccc1 | 330 |  |
